# Where two headings read alike, the source gives them in different places. Ends that are not written are not given here. Peptide text beside a SMILES is read from it. * marks the point of attachment. 5FAM = O=C1OC2(c3ccc(O)cc3Oc3cc(O)ccc32)c2ccc(C(=O)*)cc21
# Legend:
# recombinant human Nln [1] = molecular target: T1, recombinant human Nln (Homo sapiens, UniProt Q9BYT8); details: read-out: Ki (published value); inhibition of Nln; cited from earlier work
# recombinant human Nln [2] = molecular target: T1, recombinant human Nln; assay: Competition of Dyn A peptides with quenched fluorogenic Nln substrate; assay type: biochemical
# Procedure, shortened: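 N-terminally 6xHis-tagged human Nln (Ser38–Pro704) was incubated in aCSF at 37 °C with 15 µM quenched substrate Mca-Pro-Leu-Gly-Pro-D-Lys(DNP)-OH, ± Dyn A peptide at 0.1–100 µM. Fluorescence was recorded continuously for 20 min under initial-velocity conditions (<10% substrate consumed). V0 was expressed as % of the no-peptide control and fitted to three-parameter log(inhibitor)–response to give IC50. Ki was calculated by Cheng–Prusoff (Km 8 µM). n=4, duplicates.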
# rNln E475A = rNln E475A (Rattus norvegicus, UniProt P42676, E498A); assay type: binding
# Procedure, shortened: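 Rat Nln (Met37–Ser704, E475A) with a C-terminal 6xHis tag, expressed in E. coli BL21(DE3) and purified by Ni-affinity and SEC. FAM-labelled Dyn A peptides (FAM replacing Tyr1; 18 nM final) were mixed with 0–50 µM Nln in aCSF (0.2 µM ZnSO4, pH 7.2) plus 0.01% Triton X-100. Polarization was read at 25 °C (ex 485/em 535 nm). ΔmP versus no-Nln was fitted to one-site binding with ligand depletion for KD.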
# Sequence of rNln E475A (P42676 37-704 E498A): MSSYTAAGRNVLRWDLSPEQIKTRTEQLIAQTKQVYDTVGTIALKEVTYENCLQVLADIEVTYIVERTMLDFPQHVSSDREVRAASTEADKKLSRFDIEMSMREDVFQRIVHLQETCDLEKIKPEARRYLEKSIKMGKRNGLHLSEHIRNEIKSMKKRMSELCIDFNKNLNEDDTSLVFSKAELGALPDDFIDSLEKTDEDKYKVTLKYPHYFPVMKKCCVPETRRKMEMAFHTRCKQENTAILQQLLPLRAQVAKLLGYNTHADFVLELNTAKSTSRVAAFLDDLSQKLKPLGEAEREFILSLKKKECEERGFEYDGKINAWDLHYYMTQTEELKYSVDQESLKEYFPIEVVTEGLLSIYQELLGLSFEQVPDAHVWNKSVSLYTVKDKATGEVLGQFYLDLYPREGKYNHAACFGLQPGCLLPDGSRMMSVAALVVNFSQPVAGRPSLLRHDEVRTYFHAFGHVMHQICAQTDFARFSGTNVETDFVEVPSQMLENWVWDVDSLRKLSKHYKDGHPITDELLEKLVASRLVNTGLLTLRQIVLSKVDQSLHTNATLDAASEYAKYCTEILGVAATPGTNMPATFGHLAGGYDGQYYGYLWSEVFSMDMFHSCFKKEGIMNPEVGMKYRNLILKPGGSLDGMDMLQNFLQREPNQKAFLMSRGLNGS
# T1 sequence (Q9BYT8 38-704): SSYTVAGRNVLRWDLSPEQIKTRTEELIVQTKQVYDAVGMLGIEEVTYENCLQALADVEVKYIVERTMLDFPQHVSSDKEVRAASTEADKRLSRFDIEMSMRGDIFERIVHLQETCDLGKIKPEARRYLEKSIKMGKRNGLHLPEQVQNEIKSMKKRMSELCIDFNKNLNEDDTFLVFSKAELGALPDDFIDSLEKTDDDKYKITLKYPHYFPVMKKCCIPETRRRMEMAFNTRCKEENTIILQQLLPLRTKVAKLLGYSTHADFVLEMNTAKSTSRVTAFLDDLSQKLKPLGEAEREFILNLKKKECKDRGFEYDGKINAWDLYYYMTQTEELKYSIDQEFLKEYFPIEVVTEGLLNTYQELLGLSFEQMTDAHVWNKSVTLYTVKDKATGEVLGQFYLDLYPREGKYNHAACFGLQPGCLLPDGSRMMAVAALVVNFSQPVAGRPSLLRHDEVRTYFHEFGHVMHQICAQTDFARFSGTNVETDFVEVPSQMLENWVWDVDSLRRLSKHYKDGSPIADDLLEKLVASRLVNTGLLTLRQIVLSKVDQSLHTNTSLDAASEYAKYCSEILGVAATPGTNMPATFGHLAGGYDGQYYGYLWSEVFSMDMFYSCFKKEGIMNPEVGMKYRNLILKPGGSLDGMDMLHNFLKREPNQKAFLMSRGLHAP
Molecule,Ki (recombinant human Nln [2]),Kd (rNln E475A),other results
CC[C@H](C)[C@H](NC(=O)[C@H](CCCNC(=N)N)NC(=O)[C@H](CCCNC(=N)N)NC(=O)[C@H](CC(C)C)NC(=O)[C@H](Cc1ccccc1)NC(=O)CNC(=O)CNC(=O)[C@@H](N)Cc1ccc(O)cc1)C(=O)N[C@@H](CCCNC(=N)N)C(=O)N1CCC[C@H]1C(=O)N[C@@H](CCCCN)C(=O)N[C@@H](CC(C)C)C(=O)N[C@@H](CCCCN)C(=O)O [Dyn A (1–13)],,,Ki (recombinant human Nln [1]): 1190 nM
CC[C@H](C)[C@H](NC(=O)[C@H](CCCNC(=N)N)NC(=O)[C@H](CCCNC(=N)N)NC(=O)[C@H](CC(C)C)NC(=O)[C@H](Cc1ccccc1)NC(=O)CNC(=O)CNC(=O)[C@@H](N)Cc1ccc(O)cc1)C(=O)N[C@@H](CCCNC(=N)N)C(=O)N1CCC[C@H]1C(=O)N[C@@H](CCCCN)C(=O)N[C@@H](CC(C)C)C(=O)N[C@@H](CCCCN)C(=O)N[C@@H](Cc1c[nH]c2ccccc12)C(=O)N[C@@H](CC(=O)O)C(=O)N[C@@H](CC(N)=O)C(=O)N[C@@H](CCC(N)=O)C(=O)O [Dyn A (1–17)],~6 µM,,
CC[C@H](C)[C@H](NC(=O)[C@H](CCCNC(=N)N)NC(=O)[C@H](CCCNC(=N)N)NC(=O)[C@H](CC(C)C)NC(=O)[C@H](Cc1ccccc1)NC(=O)CNC(=O)CNC(=O)c1ccc2c(c1)C(=O)OC21c2ccc(O)cc2Oc2cc(O)ccc21)C(=O)N[C@@H](CCCNC(=N)N)C(=O)N1CCC[C@H]1C(=O)N[C@@H](CCCCN)C(=O)N[C@@H](CC(C)C)C(=O)N[C@@H](CCCCN)C(=O)N[C@@H](Cc1c[nH]c2ccccc12)C(=O)N[C@@H](CC(=O)O)C(=O)N[C@@H](CC(N)=O)C(=O)N[C@@H](CCC(N)=O)C(=O)O [FAM-^2GGFLRRIRPKLKWDNQ^17],,3.26 µM,
CC[C@H](C)[C@H](NC(=O)[C@H](CCCNC(=N)N)NC(=O)[C@H](CCCNC(=N)N)NC(=O)[C@H](CC(C)C)NC(=O)[C@H](Cc1ccccc1)NC(=O)CNC(=O)CNC(=O)c1ccc2c(c1)C(=O)OC21c2ccc(O)cc2Oc2cc(O)ccc21)C(=O)N[C@@H](CCCNC(=N)N)C(=O)N1CCC[C@H]1C(=O)N[C@@H](CCCCN)C(=O)N[C@@H](CC(C)C)C(=O)N[C@@H](CCCCN)C(=O)O [FAM-^2GGFLRRIRPKLK^13],,4.69 µM,
CC[C@H](C)[C@H](NC(=O)[C@H](CCCNC(=N)N)NC(=O)[C@H](CCCNC(=N)N)NC(=O)[C@H](CC(C)C)NC(=O)[C@H](Cc1ccccc1)NC(=O)CNC(=O)CNC(=O)c1ccc2c(c1)C(=O)OC21c2ccc(O)cc2Oc2cc(O)ccc21)C(=O)N[C@@H](CCCNC(=N)N)C(=O)N1CCC[C@H]1C(=O)O [FAM-^2GGFLRRIRP^10] (5FAM-GGFLRRIRP-OH),,8.46 µM,
YGGFLRRIR [Dyn A (1–9)],~6 µM,,

# From paper PMC11310207 (Scientific Reports, 2024)
